Publication PMC8177775 (Cancer Science, 2021)
Several values for one entry are separate records, joined by “and”; a condition that tells them apart may be missing. Equal values may be shown once. Read-outs that look alike come from different tables or passages of the source.

Key:
[1] = tested on: macrophage inhibitory cytokine‐1 (MIC‐1) levels in serum; experiment: Serum MIC-1; type: in vivo, human
Outline: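 Serum was drawn on cycle 1 day 1 before dosing and 6 h post dose, and on days 2, 8, 15 and 21, during oral QD dosing on days 1–21 at 60, 90 or 120 mg. MIC-1 (GDF-15) was quantified by quantitative sandwich ELISA for human GDF-15. Change from baseline was summarized by cohort using descriptive statistics.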

[2] = tested on: solid tumors; experiment: Efficacy assessment by RECIST version 1.1; type: in vivo, human
Outline: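 Adults with relapsed or refractory solid tumors took oral test compound (tosylate salt) QD on days 1–21 of 28-day cycles at 60, 90 or 120 mg. Response was assessed by RECIST 1.1 using CT and MRI every 8 weeks through cycle 8, then every 12 weeks. Minimum SD duration was 8 weeks after first dose. Summaries were descriptive over patients with efficacy data.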

[3] = tested on: advanced solid tumors or lymphomas; settings: cited from earlier work
[4] = tested on: six human cancer cell lines; settings: cited from earlier work
[5] = tested on: human osteosarcoma xenografts; settings: human osteosarcoma xenografts in nude mice; cited from earlier work

For CC1(C)CCC2(CC1)N[C@@H](C(=O)N[C@@H]1CC[C@@H](C(N)=O)OC1)[C@H](c1ccnc(Cl)c1F)[C@]21C(=O)Nc2cc(Cl)ccc21 [milademetan, Milademetan], the “Increase of MIC-1 levels from baseline to day 21, mean (SD)” value (“Increase of MIC-1 levels … (SD)” below) ([1]; 60-mg cohort) was 2175.7 (1677.40) pg/mL, the “Increase of MIC-1 levels … (SD)” value ([1]; 90-mg cohort) was 9514.5 (6812.78) pg/mL and the “Increase of MIC-1 levels … (SD)” value ([1]; 120-mg cohort) was 7930.5 (7636.72) pg/mL. The “Mean MIC-1 levels after administration” value ([1]; all cohorts) was “increased from baseline in all cohorts”, the “Complete or partial response” value ([2]; 16 patients) was “No patients achieved complete or partial response” and the Antitumor activity ([2]; Japanese patients with solid tumors) was “modest antitumor activity”. For the same compound, the “Disease control rate, percentage of patients (95% CI)” value ([2]; Total (n = 16)) was 43.8%, the “Progressive disease, percentage of patients (95% CI)” value ([2]; Total (n = 16)) was 31.3% and the “Stable disease, percentage of patients (95% CI)” value ([2]; Total (n = 16)) was 43.8%. The “PFS rate (95% CI)” value ([2]; at 3 months) was 56.8%, the “PFS rate (95% CI)” value ([2]; at 6, 9, and 12 months) was 35.5% and the “Patients with a PFS event” value ([2]; efficacy analysis set, 17 patients) was “Eight of the 17 patients”. For the same compound, the “Median (minimum, maximum) PFS” value ([2]; including censored patients) was 15.29 (0.1, 202.1) weeks and 15.3 (0.1+, 202.1+) weeks, the “Median (range) duration of stable disease” value ([2]; including censored patients) was 55.4 (7.3‐202.1) weeks and 55.4 (7.3+, 202.1+) weeks and the “PFS of one patient” value ([2]; one patient in the 60-mg cohort with SD as best response) was 202.1 weeks. The “MTD in US phase I study” value ([3]; once-daily 21/28-day schedule) was 120 mg, the “MTD in US phase I study” value ([3]; once-daily 28/28-day schedule) was 90 mg and the “Growth of cancer cells harboring wild-type p53” value [4] was “inhibits the growth”. For the same compound, the “Tumor growth of xenografts” value [5] was “suppresses tumor growth”.
